Among the data in ChEMBL document CHEMBL1149648, “Norcantharimides, synthesis and anticancer activity: Synthesis of new norcantharidin analogues and their anticancer evaluation” (2007) are inhibition and GI50 values, retold here.

Common to all, as to assay type: functional
One assay deals with SW480. Nature of the assay: Cytotoxicity against human SW480 cells at 100 uM after 72 hrs by MTT assay. As to conditions: SW480, 72 h. In outline:
(§1)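 Log-phase cells in DMEM with 10% FBS (37 °C, 5% CO2) were plated in duplicate at 2500–4000 cells/well. Agent was added 24 h later at a fixed final concentration of 100 µM and left for 72 h continuous exposure. Read-out was MTT absorbance at 540 nm, expressed as percent growth inhibition, where 100% means total growth inhibition.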
Background: Tetrazolium dyes change colour on reduction, which living cells bring about.

The test system of assay [1] is MCF7. Description: Cytotoxicity against human MCF7 cells at 100 uM after 72 hrs by MTT assay. The settings on record: MCF7, 72 h. In short, it runs like this: as §1
The test system of another assay is NCI-H460. Description: Cytotoxicity against human H460 cells at 100 uM after 72 hrs by MTT assay. The settings on record: NCI-H460, 72 h. In outline:
as §1

The nature of assay [2]: Cytotoxicity against human BE2C cells at 100 uM after 72 hrs by MTT assay. As to conditions: BE(2)-C. In outline: as §1
The next assay concerns A2780. Description: Cytotoxicity against human A2780 cells at 100 uM after 72 hrs by MTT assay. The settings on record: A2780, 72 h. In short, it runs like this:
as §1

Another assay has as its system DU-145. Nature of the assay: Cytotoxicity against human DU145 cells at 100 uM after 72 hrs by MTT assay. As to conditions: DU-145, 72 h. In outline:
as §1

The subject of a further assay is A-431. Description: Cytotoxicity against human A431 cells at 100 uM after 72 hrs by MTT assay. As to conditions: A-431, 72 h. In outline: as §1
A further assay concerns HT-29. Description: Cytotoxicity against human HT29 cells at 100 uM after 72 hrs by MTT assay. The settings on record: HT-29, 72 h. In short, it runs like this:
as §1

A short description of assay [3]: Cytotoxicity against human SJG2 cells at 100 uM after 72 hrs by MTT assay. The settings on record: SJ-G2, 72 h. In outline: as §1
In assay [4] the test system is MCF7. Nature of the assay: Cytotoxicity against human MCF7 cells after 72 hrs by MTT assay. As to conditions: MCF7, 72 h. In short, it runs like this:
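Cells were grown in DMEM with 10% FBS, bicarbonate, penicillin/streptomycin and 4 mM glutamine at 37 °C under 5% CO2. Log-phase cells were plated in duplicate at 2500–4000 cells/well. After 24 h, medium with or without agent was added (stocks in DMSO or water). Growth inhibition was read by MTT at 540 nm after 72 h continuous exposure. Values are means (SEM) of 3–6 experiments.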

The inhibition is how much of the control response was suppressed. A high value points to a strong effect. In the case of `CCCCCCCCN1C(=O)[C@@H]2[C@H](C1=O)[C@@H]1CC[C@H]2O1`, the inhibition at 100 µM with SW480 was 65%; in the assay with MCF7 [1], 88%; in the assay on NCI-H460, less than 10%; in assay [2], 68%; in the assay with A2780, 50%; with DU-145, 44%. The inhibition at 100 µM was found to be 61% in the assay on A-431, 70% in the assay on HT-29 and 54% in assay [3].
With `CCCCCCCCCCCCN1C(=O)[C@@H]2[C@H](C1=O)[C@@H]1CC[C@H]2O1`, the inhibition at 100 µM in the assay on SW480 came to 55%; with MCF7 [1] it was 52%; in the assay on NCI-H460 it was 53%; in assay [2], 40%; with A2780 it was 40%; in the assay on DU-145 it was 66%. Also, the inhibition at 100 µM is 35% in the assay with A-431, 25% in the assay on HT-29 and 58% in assay [3].
With `CCCN1C(=O)[C@@H]2[C@H](C1=O)[C@@H]1CC[C@H]2O1`, the inhibition at 100 µM is 45% in the assay on SW480; less than 10% in the assay with MCF7 [1]; less than 10% in the assay on NCI-H460; less than 10% in [2]; less than 10% in the assay with A2780; less than 10% in the assay on DU-145. Also, the results for the inhibition at 100 µM (in the assay on A-431; in the assay on HT-29; in assay [3]) were less than 10%, 16% and less than 10%, respectively.
Consider `CCC(C)N1C(=O)[C@@H]2[C@H](C1=O)[C@@H]1CC[C@H]2O1` (some centres not stated), for which the inhibition at 100 µM (in the assay with SW480; in the assay with MCF7 [1]; with NCI-H460; in assay [2]; with A2780; with DU-145) was less than 10% throughout. Also, the inhibition at 100 µM (in the assay with A-431; in the assay with HT-29; in assay [3]) was less than 10% in each case.
In the case of `CCCCCCN1C(=O)[C@@H]2[C@H](C1=O)[C@@H]1CC[C@H]2O1`, the inhibition at 100 µM (with SW480; with MCF7 [1]; with NCI-H460; in assay [2]; in the assay with A2780; in the assay on DU-145) was less than 10% throughout. Also, the inhibition at 100 µM (with A-431; with HT-29; in assay [3]) was less than 10% in each case.
As to `C=CCCN1C(=O)[C@@H]2[C@H](C1=O)[C@@H]1CC[C@H]2O1`, the inhibition at 100 µM (in the assay on SW480; in the assay with MCF7 [1]; in the assay with NCI-H460; in assay [2]; in the assay with A2780; in the assay with DU-145) was less than 10% each time. For the same compound, the inhibition at 100 µM (in the assay with A-431; in the assay on HT-29; in [3]) was less than 10% in each case.
Take `COC(CO)CN1C(=O)[C@@H]2[C@H](C1=O)[C@@H]1CC[C@H]2O1` (some centres not stated): the inhibition at 100 µM was less than 10% with SW480; 33% in the assay with MCF7 [1]; less than 10% in the assay on NCI-H460; less than 10% in assay [2]; less than 10% with A2780; less than 10% with DU-145. Besides, the inhibition at 100 µM was less than 10% with A-431, 12% in the assay with HT-29 and less than 10% in [3].
`O=C1[C@@H]2[C@H](C(=O)N1CCO)[C@@H]1CC[C@H]2O1`: the inhibition at 100 µM in the assay with SW480 is 18%; with MCF7 [1], 45%; in the assay on NCI-H460, 16%; in [2], less than 10%; in the assay on A2780, 15%; with DU-145 it was less than 10%. The inhibition at 100 µM in the assay with A-431 is less than 10%; with HT-29, 31%; in assay [3], less than 10%.
In the case of `CCCCN1C(=O)[C@@H]2[C@H](C1=O)[C@@H]1CC[C@H]2O1`, the inhibition at 100 µM (with SW480; in the assay on MCF7 [1]; with NCI-H460; in assay [2]; in the assay with A2780; in the assay with DU-145) was less than 10% in each case. Moreover, the inhibition at 100 µM (in the assay with A-431; in the assay with HT-29; in assay [3]) was less than 10% in each case.
As to `CCCCCCCCCCN1C(=O)[C@@H]2[C@H](C1=O)[C@@H]1CC[C@H]2O1`, the inhibition at 100 µM in the assay on SW480 is 59%; with MCF7 [1] it was 44%; in the assay on NCI-H460, more than 100%; in assay [2] it was 39%; with A2780, 44%; in the assay with DU-145, 83%. The results for the inhibition at 100 µM (in the assay on A-431; in the assay with HT-29; in assay [3]) were 52%, 20% and 72%, respectively.
`O=C1[C@@H]2[C@H](C(=O)N1C1CCCCC1)[C@@H]1CC[C@H]2O1`: the inhibition at 100 µM (with SW480; in the assay with MCF7 [1]; with NCI-H460; in [2]; in the assay on A2780; with DU-145) was less than 10% each time. Besides, the inhibition at 100 µM (with A-431; in the assay with HT-29; in assay [3]) was less than 10% in each case.
In the case of `O=C1[C@@H]2[C@H](C(=O)N1CC1CO1)[C@@H]1CC[C@H]2O1` (some centres not stated), the inhibition at 100 µM with SW480 is 30%; in the assay with MCF7 [1], 10%; with NCI-H460, 17%; in [2], 20%; in the assay with A2780, 40%; in the assay with DU-145, 22%. The values for the inhibition at 100 µM (in the assay with A-431; in the assay with HT-29; in assay [3]) were 40%, 25% and 25%, respectively.
Broadly, the GI50 is the concentration at which growth is held to half of that of the control. The low end stands for more potent growth inhibition, the high end for less potent growth inhibition. As for `C=CCN1C(=O)[C@@H]2[C@H](C1=O)[C@@H]1CC[C@H]2O1`, the inhibition at 100 µM with SW480 was 50%; with MCF7 [1] it was 96%; with NCI-H460 it was 20%; in assay [2], 62%; in the assay with A2780, 67%; in the assay with DU-145 it was 15%. The inhibition at 100 µM in the assay with A-431 was 32%; in the assay with HT-29, 19%; in [3] it was 2%. The compound also had a GI50 in the assay on MCF7 [4] of 80 µM.
On to `CCCCCCCCCCCCCCCCCCN1C(=O)[C@@H]2[C@H](C1=O)[C@@H]1CC[C@H]2O1`, for which the inhibition at 100 µM (in the assay with SW480; in the assay with MCF7 [1]; with NCI-H460; in assay [2]; in the assay with A2780; in the assay with DU-145) was less than 10% each time. In addition, the inhibition at 100 µM (in the assay on A-431; with HT-29; in assay [3]) was less than 10% in each case.
